Assay outcomes as filed in PubChem BioAssay.
UPR XBP1 act = activators of adaptive XBP1 UPR arm, primary screen, cell-based, CHO-XBP1 luciferase reporter, luminescence, uHTS | IRE1-XBP1 UPR activation; percent of tunicamycin response, DMSO as zero | activation, % at 20 µM | 330,000 compounds, 0.33% hits | AID 463104, 2010;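 active = versus positive control, 20 µM dose yields 30% or more activation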
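Signal: luciferase luminescence; Assay system: CHO-XBP1 luciferase reporter cells; Amount: one thousand reporter cells per well; Dosing: 20 µM single concentration, DMSO 1%; Benchmarks: high control tunicamycin 10 µg/mL final, low control DMSO vehicle only; Schedule: 6 h compound exposure at 37 °C, 5% CO2; Evaluation: percent activation relative to tunicamycin reference.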
CSC inhib = cancer stem cell viability inhibitors, primary screen, luminescence; cancer stem cell-like cells viability; inhibition, % at 7.5 µM; 300,000 compounds, 1.1% hits; AID 2717, 2010; in the data active = inhibition above about 75%; tested in HMLE shEcad cells
Mdm2-MdmX inh = inhibitors of human Mdm2-MdmX association, primary screen, cell-based, luminescence, split luciferase, SaOS-2, uHTS; SaOS-2 split-luciferase Mdm2/MdmX complementation; inhibition, % at 8 µM; 330,000 compounds, 3% hits;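 active = inhibition of at least 50% at 8 µM in the primary screen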
Target sequence (O15151 whole entry, looked up): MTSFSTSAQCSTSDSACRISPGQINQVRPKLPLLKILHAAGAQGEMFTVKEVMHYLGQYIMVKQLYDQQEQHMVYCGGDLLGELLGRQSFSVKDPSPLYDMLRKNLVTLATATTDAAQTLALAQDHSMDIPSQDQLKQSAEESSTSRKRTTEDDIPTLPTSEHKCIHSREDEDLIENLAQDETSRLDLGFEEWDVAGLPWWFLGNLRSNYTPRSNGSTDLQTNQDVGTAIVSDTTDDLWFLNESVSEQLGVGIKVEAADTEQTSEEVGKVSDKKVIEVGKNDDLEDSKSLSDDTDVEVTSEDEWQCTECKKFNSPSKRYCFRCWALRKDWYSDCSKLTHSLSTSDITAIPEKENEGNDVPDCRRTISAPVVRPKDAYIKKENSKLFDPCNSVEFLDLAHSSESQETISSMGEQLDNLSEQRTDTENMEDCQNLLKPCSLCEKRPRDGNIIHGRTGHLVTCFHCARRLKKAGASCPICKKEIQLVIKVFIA
Target sequence (Q00987 whole entry, looked up): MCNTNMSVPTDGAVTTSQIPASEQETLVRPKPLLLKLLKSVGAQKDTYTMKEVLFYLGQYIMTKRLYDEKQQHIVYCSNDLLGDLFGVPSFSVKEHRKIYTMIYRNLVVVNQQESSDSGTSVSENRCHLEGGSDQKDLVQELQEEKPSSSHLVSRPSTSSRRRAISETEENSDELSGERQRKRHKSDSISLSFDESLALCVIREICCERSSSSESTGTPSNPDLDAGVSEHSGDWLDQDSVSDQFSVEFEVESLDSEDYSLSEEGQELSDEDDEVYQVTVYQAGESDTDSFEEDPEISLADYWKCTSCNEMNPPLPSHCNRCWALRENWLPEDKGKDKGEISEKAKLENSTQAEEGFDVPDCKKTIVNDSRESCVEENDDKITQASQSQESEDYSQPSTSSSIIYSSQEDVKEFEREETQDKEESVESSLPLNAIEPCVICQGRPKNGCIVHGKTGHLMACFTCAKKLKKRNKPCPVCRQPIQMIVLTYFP
Beta cell apopt = inhibitors of cytokine-induced beta cell apoptosis, primary screen, luminescence; INS-1E cytokine-induced death, ATP luminescence, 48 h; percent of positive-control rescue, neutral wells zero; protection from apoptosis, % (concentration not given with the values); 300,000 compounds, 0.8% hits;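 active = Every replicate reaches about 75%, or at least half do and their mean reaches it too, limit read from the data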;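 note: higher means more ATP so stronger rescue from cytokine killing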
CHOP UPR activ = activators of apoptotic CHOP UPR arm, primary screen, cell-based, CHO-CHOP luciferase reporter, luminescence, uHTS; UPR activation; percent of tunicamycin response over DMSO baseline; activation, % at 10 µM; 330,000 compounds, 0.34% hits;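 active = at 10 µM dose, activation of 40% or more, normalized to positive control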
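Test system: CHO-CHOP cells, stable luciferase reporter of PERK-eIF2a-CHOP signalling | Quantity: 500 CHO-CHOP cells per well | Buffer or medium: F12 plus 10% serum | Compound dosing: 10 µM single point, 0.5% DMSO | Schedule: 6 h compound treatment, 37 °C | Signal: Luciferase luminescence | Control set: Tunicamycin high control, DMSO low control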
SKKanGAS inh = S. pyogenes SKKanGAS growth inhibitors in kanamycin, primary screen, streptokinase expression inhibitor project, SKKanGAS strain, BacTiter-Glo luminescence; inhibition, % at 7.5 µM; 6 h; 300,000 compounds, 1.3% hits;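 active = mean replicate score, as percent of positive control median, at least 50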;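 note: strain carries kanamycin resistance gene driven by streptokinase promoter and grows in 40 µg/ml kanamycin; loss of luminescence reflects streptokinase promoter inhibition or plain growth inhibition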
Mdm2 MdmX conf = Mdm2-MdmX complex disruptors, retested hits, confirmation, luminescence, single concentration | inhibition, % at 8 µM | AID 489028, 2010 | Mdm2-MdmX binding, luminescent assay | 10,000 compounds, 55% hits | shares compounds with Mdm2-MdmX inh; in the data active = inhibition above about 40%
FLuc counter = full-length luciferase signal inhibition, confirmation, counter-screen for Mdm2/MdmX interaction inhibitor project, cell-based, single concentration, SaOS-2 | shares compounds with Mdm2-MdmX inh | SaOS-2 full-length luciferase counterscreen, luminescence | inhibition, % at 8 µM | 6,200 compounds, 77% hits | AID 504607, 2011;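 active = mean inhibition at 8 µM reaching about 37%, which flags the compound as non-specific, limit read from the data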;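 note: p53-null SaOS-2 cells with luciferase driven by a doxycycline-inducible promoter; compound on cells about two nights before reading with doxycycline added after day one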
Of the large screens only hits and unclear results are named; the others gave an inactive call (follow-up assays come after a bar, where shown). Sampled rows, rich in hits. Any-hit rate of the full collection: about 4.8%.

Cc1cc(C(=O)CN2C(=O)c3ccccc3S2(=O)=O)c(C)n1-c1ccccc1	Mdm2-MdmX inh 56.9 | Mdm2 MdmX conf inactive
C[C@]12c3[nH]c4cc(-c5ccco5)ccc4c3CCN1C(=O)[C@@H](CC(=O)NCc1cccc(C(F)(F)F)c1)C[C@@H]2C(=O)N1CCCCC1	Mdm2-MdmX inh 85 (no result: CSC inhib, Beta cell apopt, SKKanGAS inh) | Mdm2 MdmX conf inactive
CCOc1ccccc1N1CC(O)=C(c2nc3ccccc3s2)C1=N	Mdm2-MdmX inh 56.8 | Mdm2 MdmX conf 57.5 | FLuc counter 57.8
O=C(NCCCN1CCCC1)c1ccc2c(Cl)c3c(nc2c1)CCCC3	Mdm2-MdmX inh 72 | Mdm2 MdmX conf 51 | FLuc counter 45
Cc1onc(-c2ccccc2Cl)c1C(=O)N1CCN(c2cccc(Cl)c2)CC1	Mdm2-MdmX inh 54 (no result: Beta cell apopt) | Mdm2 MdmX conf 59 | FLuc counter 57
CC(C)COc1ccc(-c2nnc(-c3ccco3)o2)cc1	none
COc1ccc(C(=O)NCCS(=O)(=O)N(C)C2CCCCC2)cc1	none
O=C(Nc1cccc(Cl)c1)C1C2CCC3C(CCC21)C3(Cl)Cl (stereo unspecified)	Mdm2-MdmX inh 68.6 | Mdm2 MdmX conf inactive
Cc1nn(-c2ccccc2)c(Cl)c1C1C(C#N)=C(N)Oc2n[nH]c(C)c21 (stereo unspecified)	Mdm2-MdmX inh 53.3 | Mdm2 MdmX conf inactive
CC1=C(C(N)=O)C(c2ccccn2)n2nc(SCc3ccccc3Cl)nc2N1 (stereo unspecified)	none
CCN(CC(=O)Nc1c(F)cccc1F)C(=O)Cc1ccc2c(c1)OCCO2	none (no result: CSC inhib, SKKanGAS inh)
COc1cc(C(=O)NC(C)CCn2cccn2)ccc1OC1CCN(C(C)=O)CC1 (stereo unspecified)	none
O=C(Cc1ccc([N+](=O)[O-])cc1)Nc1cc(C(F)(F)F)cc(C(F)(F)F)c1	Mdm2-MdmX inh 51 | Mdm2 MdmX conf 75 | FLuc counter 63
Cc1sc(NC(=O)c2ccco2)c(C(c2ccccc2)N2CCC(C)CC2)c1C (stereo unspecified)	none
Cc1ccc(N=Cc2c(O)c3ccccc3oc2=O)c(C)c1	none
COc1ccc(-c2csc3nc(C)nc(N4CCCCC4)c23)cc1OC	Mdm2-MdmX inh 65 | Mdm2 MdmX conf inactive
Cc1ccc(S(=O)(=O)Cc2ccc(C(=O)N3CCN(c4cccc(C)c4C)CC3)o2)cc1	none
O=C(Nc1ccc(Cl)c(Cl)c1)Nc1ccon1	Mdm2-MdmX inh 56.5, SKKanGAS inh 66.6 | Mdm2 MdmX conf 65.7 | FLuc counter 56.1
CCN(CC)S(=O)(=O)c1ccc(N2CCCC2)c(NC(=O)CN2C(=O)NC3(CCCC3)C2=O)c1	none
Cc1nc(N)sc1C(=O)N/N=C/c1c[nH]c2ccccc12	Mdm2-MdmX inh 51 | Mdm2 MdmX conf inactive
N=c1c2c(-c3ccccc3)c(-c3ccccc3)n(Cc3ccccc3)c2ncn1CCCn1ccnc1	Mdm2-MdmX inh 100.3 | Mdm2 MdmX conf 90.0 | FLuc counter inactive
Cc1ccc(NC(=O)c2cc(C)n(-c3ccccc3)c2C)cc1	Mdm2-MdmX inh 77 | Mdm2 MdmX conf 84 | FLuc counter 41
C[C@]12C=CC(=O)C=C1CC[C@@H]1C2[C@@H](O)C[C@@]2(C)C1CC[C@]2(O)C(=O)COC(=O)CCC(=O)O (stereo partly specified)	none
CCOc1ccc(/C=N/NC(=O)c2ccccc2C)cc1CN1CC2CC(C1)c1cccc(=O)n1C2 (stereo unspecified)	none (no result: SKKanGAS inh)
CCN(CCNC(=O)C1CCCN(Cc2nc(-c3ccc(OC)cc3)oc2C)C1)c1ccccc1 (stereo unspecified)	none
